For orientation: logP means the decadic logarithm of the partition coefficient of the neutral form, usually between octanol and water. Low values mean lower lipophilicity, high ones higher lipophilicity.

One data set concerns rats. The settings on record: 2.3 mmol/kg; cited from earlier work.
The subject of data set [1] is CWR22rv1 xenografts. In words: Single-isotope in vivo biodistribution. Further details: species or system mice. The settings on record: for Tumor uptake of the tracer: tail vein, nude mice. The method, boiled down:
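Nude mice (20–25 g) carried CWR22rv1 tumours grown from 5 × 10^6 cells in medium/Matrigel, injected s.c. at the right forelimb. They received 3.7–5.5 MBq (100–150 µCi) of the 18F test compound in 200 µL saline by tail vein; dose per animal came from syringe readings before and after injection. Organs were harvested at 1, 2, 3 and 4 h and γ-counted (400–600 keV, decay-corrected) for %ID/g and tumour-to-organ ratios; n = 3 per time point, mean ± SD.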

The test system of data set [2] is CWR22rv1 xenografts. The experiment in a line: Small-animal PET 1 h after tail vein injection. The class given is in vivo, mice. The note with it: 1 h after administration via tail vein. The method, boiled down: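 CWR22rv1-xenografted nude mice, not fasted, received 11.1 MBq (300 µCi) of the 18F test compound by tail vein. They were held under 2% isoflurane in oxygen (2 L/min) and scanned on a small-animal PET at 1 h for 5 min, using a 350–700 keV window and 6 ns coincidence window. Images were corrected for nonuniformity, dead time and decay, but not for attenuation, scatter or partial volume. %ID/g came from a phantom-derived calibration factor.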

The subject of a further data set is CWR22rv1 tumors. The experiment in a line: Dual-isotope comparative biodistribution. It counts as in vivo, mice. The settings on record: 1 h after simultaneous tail vein injection. Summed up: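 Nude mice bearing subcutaneous CWR22rv1 xenografts received, by tail vein, 200 µL saline containing 3.7 MBq of the 18F test compound and about 0.0037 MBq 14C-acetate, and were euthanized 1 h later. 18F was γ-counted (400–600 keV, decay-corrected). Samples were then solubilised and held 1 d at 4°C, and 14C was read by liquid scintillation with external-standard quench correction. %ID/g = activity/decay-corrected injected activity/organ weight; n = 4, mean ± SD.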

Data set [3] in a line: Octanol–water partition coefficient study. The class given is physicochemical. The settings on record: 1-octanol/phosphate-buffered saline. The method, boiled down: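 The 18F test compound (20 µL, ~10–20 µCi in saline) was added to 5 mL each of 1-octanol and phosphate-buffered saline at pH 6.4, 7.0, 7.4 or 8.4. The mixture was vortexed 1 min and centrifuged 5 min.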

Regarding `CC(F)C(=O)O` (stereo not shown) [FPA], the Acute toxicity result in the data set with rats was “no acute toxicity”.

For the compound `CC([18F])C(=O)O` (stereo not shown) [^18F-FPA, 2-^18F-fluoropropionic acid], the “Tumor-to-organ ratio, heart” value with CWR22rv1 xenografts [1] (1, 2, 3, and 4 h after injection) is “around 0.95”. The “Tumor uptake of the tracer” value with CWR22rv1 xenografts [1] (1 h after injection) is 5.52 ± 0.35 %ID/g. Further, the “Tumor uptake of the tracer” value in the data set on CWR22rv1 xenografts [1] (2 h after injection) came to 5.53 ± 0.42 %ID/g. Moreover, the “Tumor uptake of the tracer” value with CWR22rv1 xenografts [1] (3 h after injection) amounted to 5.74 ± 0.54 %ID/g. Besides, the “Tumor uptake of the tracer” value with CWR22rv1 xenografts [1] (4 h after injection) was 5.34 ± 0.19 %ID/g. For the same compound, the Defluorination in vivo result in the data set with CWR22rv1 xenografts [1] (PET and biodistribution studies, low bone uptake) is given as “no evidence of defluorination”. In the data set with CWR22rv1 xenografts [2], the “Uptake in the brain (PET)” value amounted to 4.6 %ID/g and the “Uptake in the heart (PET)” value was 4.0 %ID/g. In addition, in the data set on CWR22rv1 xenografts [2] (CWR22rv1 tumor), the “Uptake in the tumor (PET)” value stood at 4.4 %ID/g. In the data set on CWR22rv1 tumors, the “Tumor-to-organ ratio, Blood” value turned out to be 1.03; the “Tumor-to-organ ratio, Bone” value stood at 4.23; the “Tumor-to-organ ratio, Brain” value is reported as 1.27; the “Tumor-to-organ ratio, Kidneys” value stood at 1.70. In the data set with CWR22rv1 tumors, the “Tumor-to-organ ratio, Large intestine” value was 1.91; the “Tumor-to-organ ratio, Liver” value is 1.26; the “Tumor-to-organ ratio, Lungs” value is reported as 1.77; the “Tumor-to-organ ratio, Muscle” value worked out at 1.94. In the data set on CWR22rv1 tumors, the “Tumor-to-organ ratio, Small intestine” value came out at 1.62; the “Tumor-to-organ ratio, Spleen” value is recorded as 1.62; the “Tumor-to-organ ratio, Stomach” value was found to be 2.80; the “Tumor-to-organ ratio, Tumor” value is recorded as 1.00. The “Tumor-to-organ ratio, heart” value in the data set on CWR22rv1 tumors came to 1.30. Moreover, in the data set on CWR22rv1 tumors (n = 4), the “%ID/g, Blood” value was 6.88 ± 0.64 %ID/g; the “%ID/g, Bone” value turned out to be 1.68 ± 0.54 %ID/g; the “%ID/g, Brain” value turned out to be 5.57 ± 0.33 %ID/g; the “%ID/g, Heart” value was 5.46 ± 0.63 %ID/g. Also, in the data set on CWR22rv1 tumors (n = 4), the “%ID/g, Kidneys” value worked out at 4.17 ± 0.60 %ID/g; the “%ID/g, Large intestine” value came to 3.71 ± 1.09 %ID/g; the “%ID/g, Liver” value stood at 5.61 ± 0.50 %ID/g; the “%ID/g, Lungs” value is 4.00 ± 0.26 %ID/g. Further, in the data set with CWR22rv1 tumors (n = 4), the “%ID/g, Muscle” value is listed as 3.66 ± 0.50 %ID/g; the “%ID/g, Small intestine” value is given as 4.37 ± 1.15 %ID/g; the “%ID/g, Spleen” value came out at 4.36 ± 0.85 %ID/g; the “%ID/g, Stomach” value amounted to 2.53 ± 1.04 %ID/g. The “%ID/g, Tumor” value in the data set with CWR22rv1 tumors (CWR22rv1 tumors, n = 4) is 7.08 ± 0.80 %ID/g. The same compound had a logP in data set [3] (pH 6.4) of −2.89 ± 0.02. The compound further returned a logP in data set [3] (pH 7.0) of −3.08 ± 0.04. This compound showed a logP in data set [3] (pH 7.4) of −2.97 ± 0.13. This compound also had a logP in data set [3] (pH 8.4) of −3.07 ± 0.03.

The record behind these values is PMC4429801 (Journal of nuclear medicine : official publication, Society …, 2009).
